Screening results (PubChem)
Compounds with a hit are over-represented: about 3.8% of the library has one in this group of screens.
KCNQ1 act: potentiates or activates the human KCNQ1 potassium channel | P51787 | AID 2648 | CHO-K1 KCNQ1, thallium flux FluxOR fluorescence; hits give high values | B-score at 10 µM | actives 0.35% (n = 310,000);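 active = fluorescence ratio B-score, a plate-corrected score, at least three library SD, with initial intensity B-score within 5 SD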
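System: CHO-K1 cells stably expressing KCNQ1 / Medium: assay buffer for compound exposure, DMSO matched across wells / Reagent: thallium- and potassium-containing depolarizing buffer / Compound: one concentration, matched DMSO / Incubation: 20 min compound pretreatment at room temperature / Measured by: kinetic FluxOR fluorescence, 10 s baseline plus 110 s post-stimulus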
KCNK9 inh: inhibitors of human KCNK9 two-pore domain potassium channel | HEK293 KCNK9, FluxOR thallium flux fluorescence; hits give low values | B-score at 10 µM | actives 1.2% (n = 310,000) | Q9NPC2 | AID 488922;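 active = ratio B-score over 3 SD below the library mean, with starting fluorescence within 5 SD of its mean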;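 note: negative B-score means less thallium flux so channel inhibition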
Kir21 block: Kir2.1 (mouse) channel inhibition; P35561; HEK293-Kir2.1, FluxOR thallium flux fluorescence; hits give low values; AID 1672; actives 0.85% (n = 310,000); B-score at 10 µM;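 active = fluorescence ratio B-score at or below minus 3 SD of library scores, with starting-brightness B-score within 2 SD, cut at about -4.2 in these data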;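 note: channel flux triggered by added potassium and thallium sulfate stimulus; B-score of peak minus minimum fluorescence over baseline after thallium stimulus; more negative B-score means stronger Kir2.1 block with less thallium influx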
KCNK3 inh: human KCNK3 channel inhibition, primary screen | B-score at 10 µM | O14649 | CHO-KCNK3 thallium flux, FluxOR fluorescence; hits give low values | actives 0.84% (n = 340,000);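 active = B-score under library mean minus 4 SD, starting fluorescence ratio at most library mean plus 5 SD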;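 note: more negative B-score means stronger inhibition of thallium flux through KCNK3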
hERG rescue: compounds protecting human hERG from proarrhythmic drug block; Q12809; CHO-hERG, FluxOR thallium flux, dofetilide IC70 present; activation (rescue from dofetilide block), less the hit threshold, % at 10 µM; actives 0.51% (n = 310,000); AID 1511;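 active = activation above the mean of controls blocked by dofetilide plus 5 SD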;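 note: thallium influx through hERG after potassium depolarization seen as dye fluorescence rise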
Target sequence (Q12809 whole entry, looked up): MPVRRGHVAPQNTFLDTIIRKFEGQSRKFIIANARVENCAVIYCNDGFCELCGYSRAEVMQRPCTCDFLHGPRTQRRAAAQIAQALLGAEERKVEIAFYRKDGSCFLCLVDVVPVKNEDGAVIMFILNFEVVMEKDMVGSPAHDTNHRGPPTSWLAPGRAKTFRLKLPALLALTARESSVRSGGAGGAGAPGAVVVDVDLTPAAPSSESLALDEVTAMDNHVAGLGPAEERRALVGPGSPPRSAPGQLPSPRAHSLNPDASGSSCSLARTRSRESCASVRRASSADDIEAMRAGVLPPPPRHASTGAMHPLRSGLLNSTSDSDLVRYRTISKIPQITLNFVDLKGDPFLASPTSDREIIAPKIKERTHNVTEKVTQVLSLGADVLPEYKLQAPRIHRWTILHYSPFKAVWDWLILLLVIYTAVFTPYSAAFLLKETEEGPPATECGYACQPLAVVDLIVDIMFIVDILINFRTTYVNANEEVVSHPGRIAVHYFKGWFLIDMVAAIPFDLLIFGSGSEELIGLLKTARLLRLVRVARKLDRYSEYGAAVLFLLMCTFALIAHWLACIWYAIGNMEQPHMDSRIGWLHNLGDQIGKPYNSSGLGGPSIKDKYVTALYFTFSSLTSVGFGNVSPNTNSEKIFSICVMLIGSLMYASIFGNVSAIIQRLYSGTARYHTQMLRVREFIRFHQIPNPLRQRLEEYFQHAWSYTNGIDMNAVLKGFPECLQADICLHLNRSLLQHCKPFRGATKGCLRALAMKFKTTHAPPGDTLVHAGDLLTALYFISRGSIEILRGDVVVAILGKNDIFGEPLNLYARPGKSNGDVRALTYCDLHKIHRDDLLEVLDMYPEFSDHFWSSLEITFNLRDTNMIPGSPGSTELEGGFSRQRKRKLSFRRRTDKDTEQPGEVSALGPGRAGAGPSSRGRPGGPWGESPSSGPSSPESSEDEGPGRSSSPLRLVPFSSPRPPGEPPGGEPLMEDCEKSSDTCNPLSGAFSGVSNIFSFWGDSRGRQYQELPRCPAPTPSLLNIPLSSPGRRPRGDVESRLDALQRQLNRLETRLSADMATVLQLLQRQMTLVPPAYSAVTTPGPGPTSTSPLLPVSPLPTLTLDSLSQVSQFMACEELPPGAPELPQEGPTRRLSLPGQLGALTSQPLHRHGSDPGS
KCNQ1 inh: human KCNQ1 channel inhibition; actives 1.3% (n = 310,000); P51787; B-score at 10 µM; CHO-K1 KCNQ1, FluxOR thallium flux fluorescence; hits give high values;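 active = compounds whose thallium flux B-score, printed positive for inhibition, exceeds three library SD while starting fluorescence stays within three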;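 note: channel opened by potassium depolarization with thallium stimulus after 20 min compound exposure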
An asterisk follows results filed as active; i = inactive; x = no result given.

SMILES | KCNQ1 act | KCNK9 inh | Kir21 block | KCNK3 inh | hERG rescue | KCNQ1 inh
Fc1cccc2sc(Nc3nc4ccccc4s3)nc12 | i | i | -0.1 | i | 13.1* | i
O=C(Cc1ccccc1)c1ccc(O)cc1O | x | x | x | i | x | x
CCOc1ccc(CCNC(=O)COC(=O)c2cccc(S(=O)(=O)N3CCCCC3)c2)cc1OCC | i | -7.9* | 0.17 | i | -18.4 | i
CNCC[C@H](Oc1cccc2ccccc12)c1cccs1 | i | i | -9.06* | i | -9.1 | i
CCn1c(SCC(=O)NC2CCCCC2)nc2ccccc2c1=O | i | i | 0.65 | i | -5.2 | i
Cc1cccc(CS(=O)(=O)c2ncc(Cl)c(C(=O)Nc3c(C)cccc3C)n2)c1 | i | -6.68* | -11.8* | i | -17.9 | i
Cc1c(C(=O)Nc2cccc([N+](=O)[O-])c2)cnn1-c1ccccc1 | i | i | 0.05 | i | 7.0* | i
Cn1c(=O)c(C#N)c(-c2ccc(F)cc2)c2cc(C(=O)c3cc(Cl)cc(Cl)c3O)cnc21 | i | i | -4.02 | i | -15.5 | 11*
CCc1noc(C)c1C(=O)N1CCC(CCC(=O)Nc2cccc(OC)c2)CC1 | i | i | 0 | i | -3.9 | i
Cc1ccc(C2(c3ccc(C)cc3)CC2C(=O)Nc2ccc([N+](=O)[O-])cc2O)cc1 (centres undefined) | i | i | 0.68 | i | -10.9 | 11*
COc1ccc(NC(=O)c2nnn(CC(=O)Nc3ccc4c(c3)OCO4)c2N)c(OC)c1 | i | i | 0.35 | i | -6.6 | i
O=C(Nc1cccc([N+](=O)[O-])c1)NC1CCS(=O)(=O)C1 (centres undefined) | i | i | -0.07 | i | -9.0 | 10*
CN1CCN(c2ncc(CN3C(=O)c4ccccc4C3=O)s2)CC1 | i | i | -0.79 | i | 5.9* | i
COCCn1cc(C(=O)NCCN(C)C)c2c3ccccc3n(C)c2c1=O | i | i | 0.73 | i | -2.1 | i
COc1cc(C2NC(=O)NC(C)=C2C(=O)OCC2CCCCC2)ccc1O (centres undefined) | i | i | 1.74 | i | 7.1* | i
COc1ccc(C)cc1S(=O)(=O)n1cnc2ccccc21 | i | i | -1.16 | i | -3.4 | i
COc1cc(NC(=S)N2CCC(C(O)(c3ccccc3)c3ccccc3)CC2)cc(OC)c1 | 23* | i | 0.46 | i | -3.2 | i
Cc1cc(C)c2nc(N3CCCN(C(=O)c4cnccn4)CC3)c(C#N)cc2c1 | i | i | -4.97* | i | -17.8 | i
COc1ccc(-c2nc3ccccc3c(=O)n2CCCN2CCOCC2)cc1 | i | i | 0.91 | i | -7.6 | i
COc1ccc2nc(/N=C/c3c(C)[nH]n(-c4ccc(C)cc4)c3=O)sc2c1 | 39* | i | 1.05 | i | 10.2* | i
Cc1cc(C)nc(NC(=NCCc2c[nH]c3ccccc23)NC(=O)Nc2ccc(Cl)c(Cl)c2)n1 | i | i | 2.49 | i | -9.1 | i
CC(=O)Nc1cccc(-c2nc3ccccc3[nH]2)c1 | i | i | -0.42 | i | -20.3 | i
N#Cc1c(NCCN)nc(-c2ccccc2)c2c1CCCC2 | i | i | -6.04* | i | -9.1 | i
Cc1cc(N2CCOCC2)nc(NCc2ccccc2)n1 | i | i | 0 | i | -9.6 | i
CC(C)Cn1c(=O)c2ccccc2n2c(CCC(=O)NCC3CCCO3)nnc12 (centres undefined) | i | i | -0.12 | i | -14.0 | i
SMILES | KCNQ1 act | KCNK9 inh | Kir21 block | KCNK3 inh | hERG rescue | KCNQ1 inh
CN1CCCC(OC(=O)c2cc(Cl)cc(Cl)c2)C1 (centres undefined) | i | i | -4.26* | i | -13.0 | i
O=C(c1cccc(C(F)(F)F)c1)C1CCCN(Cc2cccn2-c2ccccn2)C1 (centres undefined) | i | i | -0.39 | i | -18.7 | 8*
COc1ccc(CNC(=O)CN2C(=O)NC(Cc3ccccc3)(c3ccccc3)C2=O)cc1OC (centres undefined) | x | x | x | i | x | x
COc1ccc(C(CC(=O)Nc2ccc(F)cc2)c2ccccc2)cc1 (centres undefined) | i | i | -0.67 | i | -7.9 | i
O=C(NCCc1ccccc1F)N[C@@H](Cc1ccccc1)C(=O)O | i | i | 0.67 | i | -5.0 | i
O=C(Nc1ccc(C(=O)NCCCN2CCN(c3ccccc3)CC2)cc1)C1=CSCCO1 | i | i | -0.75 | i | -10.1 | i
Clc1ccc(Cn2c(-c3cccnc3Cl)nc3ccccc32)cc1 | i | i | -5.33* | i | -13.3 | i
COc1ccccc1CN(C)CC(=O)Nc1cccc2ccccc12 | i | i | -2.18 | i | -14.1 | i
O=C(Nc1c(C(=O)N2CCN(c3ccccn3)CC2)oc2ccccc12)c1cccc([N+](=O)[O-])c1 | i | i | -0.16 | i | -6.5 | i
CCC(C)NC(=O)C1CCN(S(=O)(=O)c2ccc(-n3cnnn3)cc2)CC1 (centres undefined) | i | i | -0.05 | i | -1.2 | i
Clc1cccc(CNCCNCc2cccc(Cl)c2)c1 | i | i | -4.27* | i | -16.5 | i
CC(C)N1CCc2c(sc(NC(=O)c3cc4cc([N+](=O)[O-])ccc4s3)c2C(N)=O)C1 | i | i | -0.06 | i | -13.3 | 6*
CCOc1c(O)ccc(/C=C2\SC(=S)NC2=O)c1[N+](=O)[O-] | i | i | 1.15 | i | -10.5 | i
CN(C)S(=O)(=O)N(CC(=O)N(Cc1ccccc1)Cc1ccccc1)c1ccccc1 | i | i | 0.01 | i | -17.4 | i
CCN(CC)CCc1nc(-c2ccccc2)no1 | x | x | x | i | x | x
Cc1ccccc1Cn1ccc(NC(=O)c2cnn3c(C(F)(F)F)cc(-c4ccco4)nc23)n1 | i | -7.57* | -0.15 | i | -15.4 | i
CC1CC1C(=O)OCC(=O)N(C)c1c(N)n(Cc2ccccc2)c(=O)[nH]c1=O (centres undefined) | i | i | -0.05 | i | -7.0 | i
CCN(Cc1ccccc1)CC(O)COC(c1ccc(OC)cc1)c1ccc(OC)cc1 (centres undefined) | i | i | -8.82* | i | -11.0 | i
Cc1cc(NC(=O)c2sccc2C)n(-c2nc3ccccc3[nH]2)n1 | i | -7.03* | 1.82 | i | -6.1 | i
COc1ccc(CCN2CCCC(CN(C)C(=O)c3ccoc3)C2)cc1 (centres undefined) | i | i | 2.75 | i | -8.3 | i
COc1ccc(Br)cc1CN(C)CC(=O)Nc1cc(Cl)ccc1Cl | i | i | -5.67* | i | -19.2 | i
Nc1c(C(=O)N2CCCCCC2)oc2ccccc12 | i | i | 1.24 | i | -5.3 | i
O=C(C(Sc1ccccc1)c1ccc(Br)cc1)N1CCOCC1 (centres undefined) | i | i | -5.78* | i | -8.0 | i
Clc1cccc2c1Sc1ccccc1CC2N1CCNCC1 (centres undefined) | i | i | -9.71* | i | -22.0 | i
